Measurements of several laboratories.
Each line is one published result; the experiments were not run side by side.
Effect on: metabolic stability
Host: rat

| SMILES | sample | tested at | pH | half-life [min] |
| --- | --- | --- | --- | --- |
| C[C@]12CC[C@H]3[C@@H](CCC4=CC(=O)CC[C@@]43C)[C@@H]1CC[C@@H]2O | liver microsomes | – | – | 1.55 |
| C[C@]12CC[C@H]3[C@@H](CCC4=CC(=O)CC[C@@]43C)[C@@H]1CC[C@@H]2O | liver microsomes | 1 µM | pH 7.4 | 5.45 |
| CC(=O)c1c(C)c2cnc(Nc3ccc(C4CCN(CCS(C)(=O)=O)CC4)cn3)nc2n(C2CCCC2)c1=O | liver microsomes | – | – | 65.4 |
| Cc1[nH]c(C)c(S(=O)(=O)Nc2ccc(S(=O)(=O)F)c(Cl)c2)c1C(=O)N1CCC(F)(F)C1 | liver microsomes | – | – | 11 |
| Cc1ncc2n1-c1ccc(Cl)cc1C(c1ccccc1F)=NC2 | hepatocytes | – | – | 20.4 |
| O=c1[nH]c2ccccc2n1C1CCN(CCCC(c2ccc(F)cc2)c2ccc(F)cc2)CC1 | liver microsomes | 100 ng/mL | – | 80 |
| Cc1[nH]c(C)c(S(=O)(=O)Nc2ccc(S(F)(F)(F)(F)F)c(Cl)c2)c1C(=O)N1CCC(F)(F)C1 | liver microsomes | – | – | 34 |
| CC(C)CC(=O)OC[C@H]1O[C@@](C#N)(c2ccc3c(N)ncnn23)[C@H](O)[C@@H]1O | plasma | 5 µM | – | 0.422 |
